Test results reported in ChEMBL document CHEMBL1131478 (J Med Chem, 1998).

What was measured:
[1] = target: Matrix metalloproteinase-9 (Homo sapiens, UniProt P14780); test: Inhibitory activity against human gelatinase B (Matrix metalloprotease-9)
[2] = target: 72 kDa type IV collagenase (Homo sapiens, UniProt P08253); test: Inhibitory activity against human gelatinase A (matrix metalloprotease-2 MMP2)
[3] = Maximum plasma concentration (Cmax) after p.o. administration of 200 mg/kg in mice; format: ADME, organism-based; set-up: dose 200 mg/kg, route oral; conditions: mouse, po
Outline: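 Single 200 mg/kg oral dose in mice, given in 0.5% methyl cellulose. Blood drawn at various time points. Plasma drug extracted with CH3CN and quantified by reverse-phase C18 HPLC using a CH3CN gradient with 0.1% TFA. Peak plasma level taken as Cmax.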

Matrix metalloproteinase-9, sequence (P14780 whole entry): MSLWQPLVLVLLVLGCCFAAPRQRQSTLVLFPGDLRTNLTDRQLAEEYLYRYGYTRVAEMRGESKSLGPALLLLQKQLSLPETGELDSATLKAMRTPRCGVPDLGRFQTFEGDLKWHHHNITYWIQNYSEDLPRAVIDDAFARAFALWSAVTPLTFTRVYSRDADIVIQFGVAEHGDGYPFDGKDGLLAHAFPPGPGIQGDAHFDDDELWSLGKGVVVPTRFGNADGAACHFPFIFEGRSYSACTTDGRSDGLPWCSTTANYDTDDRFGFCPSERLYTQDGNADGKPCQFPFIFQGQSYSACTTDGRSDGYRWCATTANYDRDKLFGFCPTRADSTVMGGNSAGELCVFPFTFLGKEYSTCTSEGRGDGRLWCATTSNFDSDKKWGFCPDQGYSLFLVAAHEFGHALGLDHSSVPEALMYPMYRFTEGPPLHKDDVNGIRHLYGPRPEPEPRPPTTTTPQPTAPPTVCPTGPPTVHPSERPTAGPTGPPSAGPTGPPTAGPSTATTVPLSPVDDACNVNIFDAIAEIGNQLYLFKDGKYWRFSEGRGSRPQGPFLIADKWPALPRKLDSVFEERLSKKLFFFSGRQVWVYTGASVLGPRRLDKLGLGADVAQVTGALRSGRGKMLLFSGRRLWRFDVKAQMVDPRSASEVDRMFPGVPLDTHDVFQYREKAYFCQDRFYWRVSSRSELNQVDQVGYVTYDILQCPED
72 kDa type IV collagenase, sequence (P08253 whole entry): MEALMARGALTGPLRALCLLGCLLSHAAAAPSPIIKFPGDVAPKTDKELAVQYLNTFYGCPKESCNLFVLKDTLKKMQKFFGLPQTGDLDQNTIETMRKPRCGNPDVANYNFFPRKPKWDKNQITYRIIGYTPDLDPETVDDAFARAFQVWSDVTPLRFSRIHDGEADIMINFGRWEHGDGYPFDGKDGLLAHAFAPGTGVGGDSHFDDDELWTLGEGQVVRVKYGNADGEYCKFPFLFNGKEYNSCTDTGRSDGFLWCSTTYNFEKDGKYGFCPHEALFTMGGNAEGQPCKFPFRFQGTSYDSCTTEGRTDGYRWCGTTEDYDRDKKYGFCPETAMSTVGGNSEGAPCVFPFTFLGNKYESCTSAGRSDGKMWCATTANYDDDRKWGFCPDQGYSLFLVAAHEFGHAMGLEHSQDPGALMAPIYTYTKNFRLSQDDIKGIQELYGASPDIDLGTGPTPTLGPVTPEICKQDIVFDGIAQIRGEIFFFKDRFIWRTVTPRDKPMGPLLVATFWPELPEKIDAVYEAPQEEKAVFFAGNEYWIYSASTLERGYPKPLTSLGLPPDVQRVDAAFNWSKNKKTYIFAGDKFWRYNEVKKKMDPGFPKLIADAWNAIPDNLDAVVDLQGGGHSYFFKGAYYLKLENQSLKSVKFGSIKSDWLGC

IC50 [1] [µM] | IC50 [2] [µM] | Cmax [3] [µM] | SMILES
7.8 | 1 | – | COc1ccc(C#Cc2ccc(S(=O)(=O)N[C@H](Cc3ccccc3)C(=O)O)cc2)cc1
> 10 | > 1 | – | O=C(O)[C@@H](Cc1c[nH]c2ccccc12)NS(=O)(=O)c1ccc(Cc2ccccc2)cc1
0.081 | 0.0065 | 3.5 | COc1ccc(-c2ccc(S(=O)(=O)N[C@H](Cc3c[nH]c4ccccc34)C(=O)O)cc2)cc1
– | < 0.04 | – | Cc1ccc(C(=O)Nc2ccc(S(=O)(=O)N[C@H](Cc3ccccc3)C(=O)O)cc2)cc1
0.016 | 0.034 | 10.8 | Cc1ccc(C#Cc2ccc(S(=O)(=O)N[C@H](Cc3c[nH]c4ccccc34)C(=O)O)cc2)cc1
– | 0.13 | – | CC(C)[C@@H](NS(=O)(=O)c1ccc(-c2nnn(-c3ccccc3)n2)cc1)C(=O)O
– | 0.017 | 2.5 | O=C(NO)[C@@H](Cc1ccccc1)NS(=O)(=O)c1ccc(-c2ccccc2)cc1
– | 0.0083 | 2.5 | O=C(O)[C@@H](Cc1c[nH]c2ccccc12)NS(=O)(=O)c1ccc(-c2nnn(-c3ccc(Br)cc3)n2)cc1
– | 0.013 | 2.1 | COc1ccc(-n2nnc(-c3ccc(S(=O)(=O)N[C@H](Cc4c[nH]c5ccccc45)C(=O)O)cc3)n2)cc1
0.58 | 0.11 | 12.1 | O=C(O)[C@@H](Cc1ccccc1)NS(=O)(=O)c1ccc(-c2nnn(-c3ccccc3)n2)cc1
– | < 0.2 | 1.2 | Cc1ccc(-n2nnc(-c3ccc(S(=O)(=O)N[C@H](Cc4ccccc4)C(=O)O)cc3)n2)cc1
– | < 1 | – | O=C(Nc1ccc(S(=O)(=O)N[C@H](Cc2ccccc2)C(=O)O)cc1)c1ccccc1
1.1 | 1 | – | COc1cccc(-c2ccc(S(=O)(=O)N[C@H](Cc3c[nH]c4ccccc34)C(=O)O)cc2)c1
0.18 | 0.053 | 34.3 | O=C(O)[C@@H](Cc1c[nH]c2ccccc12)NS(=O)(=O)c1ccc(-c2ccccc2)cc1
0.8 | – | – | O=C(O)[C@H](Cc1ccccc1)NS(=O)(=O)c1ccc(-c2ccccc2)cc1
– | 0.31 | 291 | O=C(O)[C@@H](Cc1ccccc1)NS(=O)(=O)c1ccc(-c2ccccc2)cc1

The remaining lines, values behind:

SMILES | IC50 [1] [µM] | IC50 [2] [µM] | Cmax [3] [µM]
O=C(NO)[C@@H](Cc1c[nH]c2ccccc12)NS(=O)(=O)c1ccc(-c2ccccc2)cc1 | 0.005 | 0.0013 | –
CC(C)[C@@H](NS(=O)(=O)c1ccc(NC(=O)c2ccccc2)cc1)C(=O)O | 2.1 | 0.05 | –
O=C(O)[C@@H](Cc1c[nH]c2ccccc12)NS(=O)(=O)c1ccccc1 | 3.4 | > 1 | –
O=C(O)[C@@H](Cc1c[nH]c2ccccc12)NS(=O)(=O)c1ccc(C#Cc2ccccc2[N+](=O)[O-])s1 | 1.5 | > 1 | –
O=C(O)[C@@H](Cc1c[nH]c2ccccc12)NS(=O)(=O)c1ccc(C#Cc2ccccc2)cc1 | 0.24 | 0.05 | –
O=C(N[C@H](Cc1ccccc1)C(=O)NO)c1ccc(-c2ccccc2)cc1 | > 50 | > 1 | –
O=C(O)[C@@H](Cc1c[nH]c2ccccc12)NS(=O)(=O)c1ccc(Oc2ccccc2)cc1 | 0.25 | 0.05 | –
O=C(O)[C@@H](Cc1c[nH]c2ccccc12)NS(=O)(=O)c1ccc2oc3ccccc3c2c1 | > 10 | > 1 | –
CC(C)[C@@H](NS(=O)(=O)c1ccc(Oc2ccccc2)cc1)C(=O)O | 1.1 | > 1 | 334
O=C(O)[C@@H](Cc1c[nH]c2ccccc12)NS(=O)(=O)c1ccc(/N=N/c2ccccc2)cc1 | 0.35 | 0.05 | –
CSc1ccc(C(=O)Nc2ccc(S(=O)(=O)N[C@@H](C(=O)O)C(C)C)cc2)cc1 | – | 0.0067 | 8.3
CC(C)[C@@H](NS(=O)(=O)c1ccc(NC(=O)c2ccc([N+](=O)[O-])cc2)cc1)C(=O)O | 0.27 | < 0.04 | –
COc1ccc(C#Cc2ccc(S(=O)(=O)N[C@H](Cc3ccccc3)C(=O)O)s2)cc1 | 0.024 | 0.01 | 119
O=C(NO)C(Cc1ccccc1)NS(=O)(=O)c1ccccc1 (configuration not stated) | 1 | – | –
O=C(Nc1ccc(S(=O)(=O)N[C@H](Cc2c[nH]c3ccccc23)C(=O)O)cc1)c1ccccc1 | – | < 0.04 | –
O=C(O)c1ccc(C#Cc2ccc(S(=O)(=O)N[C@H](Cc3c[nH]c4ccccc34)C(=O)O)cc2)cc1 | 8.8 | > 1 | –
O=C(Nc1ccccc1)Nc1ccc(S(=O)(=O)N[C@H](Cc2c[nH]c3ccccc23)C(=O)O)cc1 | > 10 | > 1 | –
COc1ccc(-c2ccc(S(=O)(=O)N[C@@H](C(=O)O)C(C)C)s2)cc1 | 0.072 | 0.066 | 97.5
O=C(O)[C@@H](Cc1c[nH]c2ccccc12)NS(=O)(=O)c1ccc2ccccc2c1 | > 10 | > 1 | –
Cc1ccc(C#Cc2ccc(S(=O)(=O)N[C@@H](C(=O)O)C(C)C)s2)cc1 | 0.014 | 0.053 | 284
O=C(NO)[C@H](Cc1ccccc1)NS(=O)(=O)c1ccccc1 | > 1000 | – | –
O=C(c1ccccc1)c1ccc(S(=O)(=O)N[C@H](Cc2c[nH]c3ccccc23)C(=O)O)cc1 | > 10 | > 1 | –
O=C(NO)[C@@H](Cc1ccccc1)NS(=O)(=O)c1ccccc1 | 0.73 | – | –
Cc1ccc(C#Cc2ccc(S(=O)(=O)N[C@@H](C(=O)O)C(C)C)cc2)cc1 | 1.2 | > 1 | –
O=C(O)[C@@H](Cc1ccccc1)NS(=O)(=O)c1ccc(-c2nnn(-c3ccc(C4CCCCC4)cc3)n2)cc1 | – | 0.28 | –
COc1ccc(-c2ccc(S(=O)(=O)N[C@@H](C(=O)O)C(C)C)cc2)cc1 | 0.04 | < 0.1 | 89.9
O=C(O)[C@@H](Cc1c[nH]c2ccccc12)NS(=O)(=O)c1ccc(C#Cc2ccc([N+](=O)[O-])cc2)s1 | 0.023 | – | –
O=C(Nc1ccccc1)c1ccc(S(=O)(=O)N[C@H](Cc2c[nH]c3ccccc23)C(=O)O)cc1 | > 10 | > 1 | –
CC(C)[C@@H](NS(=O)(=O)c1ccc(Oc2ccccc2)cc1)C(=O)NO | 0.00054 | 0.002 | 5.8
O=C(N[C@H](Cc1ccccc1)C(=O)O)c1ccc(-c2ccccc2)cc1 | > 50 | > 1 | –
